Reference: ChEMBL document CHEMBL1828587, “Pyrazolo[1,5-a]pyrimidines, triazolo[1,5-a]pyrimidines and their tricyclic derivatives as corticotropin-releasing factor 1 (CRF₁) receptor antagonists” (Bioorg Med Chem, 2011)
Calls of active or inactive are those of the source. No cut-off for these calls is given here.

Experiments:
[1] = biological target: T1, Corticotropin-releasing factor receptor 1 (Homo sapiens, UniProt P34998); assay: Displacement of [125I]-CRF from human CRF1 receptor expressed in CHO-K1 cells after 2 hrs by gamma counting; format: cell-based
T1 sequence (P34998 whole entry): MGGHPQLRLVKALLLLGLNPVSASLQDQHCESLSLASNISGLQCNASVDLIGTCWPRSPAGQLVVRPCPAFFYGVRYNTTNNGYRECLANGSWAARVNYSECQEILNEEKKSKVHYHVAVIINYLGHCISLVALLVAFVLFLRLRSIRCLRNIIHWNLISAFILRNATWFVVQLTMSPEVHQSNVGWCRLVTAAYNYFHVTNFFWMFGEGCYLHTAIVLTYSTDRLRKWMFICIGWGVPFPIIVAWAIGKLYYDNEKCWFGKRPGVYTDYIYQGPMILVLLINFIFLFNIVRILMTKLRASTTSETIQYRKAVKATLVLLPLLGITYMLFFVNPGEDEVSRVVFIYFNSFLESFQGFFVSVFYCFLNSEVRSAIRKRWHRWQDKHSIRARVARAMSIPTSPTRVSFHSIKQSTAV
Method in brief: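 Crude membranes were made from CRF1-expressing CHO-K1 cells in 50 mmol/l Tris-HCl with 10 mmol/l MgCl, 2 mmol/l EDTA and aprotinin. Membranes were incubated with 125I human/rat CRF (0.5 nmol/l solution added) and test compound (1~10000 nmol/L) for 2 h at room temperature. Bound and free ligand were separated by centrifugation and the pellet washed with PBS/0.01% Triton X-100, then gamma-counted. Nonspecific binding was defined with 1 µmol/l unlabeled CRF. IC50 was taken from concentration–response curves.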

[2] = biological target: T1, Corticotropin-releasing factor receptor 1; assay: Antagonist activity at human CRF1 receptor expressed in CHO-K1 cells assessed as inhibition of CRF-induced cAMP accumulation after 15 mins by cAMP enzyme immunoassay; format: functional, cell-based
Method in brief: (§1)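 CRF1-expressing CHO-K1 cells seeded at 1×10^4 cells/well and cultured overnight. Cells were washed with F-12 and preincubated 10 min at 37 °C in F-12 containing 1 mmol/l IBMX. Test compound (1–10000 nmol/l) was then added together with CRF (10 nmol/l in the added medium). After 15 min at 37 °C, intracellular cAMP was measured by enzyme immunoassay. IC50 was taken from concentration–response curves.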

[3] = biological target: T2, Corticotropin-releasing factor receptor 1 (Rattus norvegicus, UniProt P35353); assay: Antagonist activity at rat CRF1 receptor expressed in CHO-K1 cells assessed as inhibition of CRF-induced cAMP accumulation after 15 mins by cAMP enzyme immunoassay; format: functional, cell-based; method in brief: as §1
T2 sequence (P35353 whole entry): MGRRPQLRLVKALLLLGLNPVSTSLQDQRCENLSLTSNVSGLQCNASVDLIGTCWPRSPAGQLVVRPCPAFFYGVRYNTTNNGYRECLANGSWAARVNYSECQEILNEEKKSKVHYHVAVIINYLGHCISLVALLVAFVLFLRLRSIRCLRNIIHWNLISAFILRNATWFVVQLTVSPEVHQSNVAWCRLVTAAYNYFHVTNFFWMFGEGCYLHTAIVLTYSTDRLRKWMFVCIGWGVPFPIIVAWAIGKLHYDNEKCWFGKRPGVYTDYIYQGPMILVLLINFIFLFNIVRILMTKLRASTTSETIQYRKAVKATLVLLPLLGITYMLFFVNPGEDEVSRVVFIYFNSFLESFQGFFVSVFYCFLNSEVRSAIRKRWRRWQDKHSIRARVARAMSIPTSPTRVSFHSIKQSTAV

[4] = system: Rattus norvegicus; assay: Anxiolytic activity against swim-stress-induced anxiety like behavior in Sprague-Dawley rat assessed as increase in spent time in open arms at 10 mg/kg, po administered 1 hr before stress-challenge by elevated plus-maze test; format: functional, organism-based; parameters: dose 10 mg/kg
Method in brief: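 Male Sprague-Dawley rats (230–280 g) were dosed orally with compound in 0.5% MC, and tested 1 h after dosing. Rats were then placed on the elevated plus-maze (50 cm high) and video-tracked for 5 min for time in and entries into open arms. Results are mean ± S.E., n=16; vehicle vs drug by Dunnett test.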

[5] = AUC (0 to infinity) in rat at 1 mg/kg, iv; format: ADME, organism-based; parameters: dose 1 mg/kg, route intravenous, time infinity; settings: plasma
Method in brief: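 Single iv dose of 1 mg/kg in saline containing 30% HP-β-CD (w/v), given to fasted male rats (n = 4). Plasma stored at -70 °C. AUC derived from the plasma concentration time course.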

[6] = AUC (0 to infinity) in rat at 10 mg/kg, po; format: ADME, organism-based; parameters: time infinity, dose 10 mg/kg, route oral; settings: plasma
Method in brief: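 Single oral dose of 10 mg/kg in saline containing 0.5% MC (w/v), given to fasted male rats (n = 4). Heparinized jugular vein blood taken at 1, 2, 4, 6, 8, 24, 48, 72 h. Plasma stored at -70 °C. AUC to infinity derived from the plasma concentration time course.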

[7] = Tmax in rat at 10 mg/kg, po; format: ADME, organism-based; parameters: dose 10 mg/kg, route oral; settings: in vivo
Method in brief: (§2)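 Fasted male rats (n = 4) received 1 mg/kg iv in saline/30% HP-β-CD or 10 mg/kg po in saline/0.5% MC. Jugular blood was sampled up to 72 h, and plasma obtained by centrifugation and stored at -70 °C. AUC, Cmax, Tmax, T1/2, Vss and CL were derived from plasma concentration–time courses. F = dose-normalized AUCpo/AUCiv ×100.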

[8] = Cmax in rat at 10 mg/kg, po; format: ADME, organism-based; parameters: dose 10 mg/kg, route oral; settings: in vivo; method in brief: as §2
[9] = Total clearance in rat at 1 mg/kg, iv; format: ADME, organism-based; parameters: dose 1 mg/kg, route intravenous; settings: in vivo; method in brief: as §2
[10] = Half life in rat at 1 mg/kg, iv; format: ADME, organism-based; parameters: dose 1 mg/kg, route intravenous; settings: in vivo; method in brief: as §2
[11] = Half life in rat at 10 mg/kg, po; format: ADME, organism-based; parameters: dose 10 mg/kg, route oral; settings: in vivo; method in brief: as §2
[12] = Volume of distribution at steady state in rat at 1 mg/kg, iv; format: ADME, organism-based; parameters: dose 1 mg/kg, route intravenous; settings: in vivo, read-out: Vdss; method in brief: as §2
[13] = Oral bioavailability in rat at 10 mg/kg; format: ADME, organism-based; settings: in vivo; method in brief: as §2
[14] = Ratio of drug level in brain to plasma in rat at 10 mg/kg, po after 1 hr; format: ADME, organism-based; parameters: dose 10 mg/kg, route oral; settings: read-out: BPR
Method in brief: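 Rats were dosed orally at 10 mg/kg. Kp was calculated as brain content divided by plasma concentration, 1.0 h after dosing.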

SMILES: CCCN(CCC)c1c(C(C)C)c(Nc2ccc(OC)cc2Cl)nc2ccnn12
- IC50 [1]: 113 nM
- EC50 [2]: 234 nM

SMILES: CCCN(CCC)c1cc(N(C)c2ccc(OC)cc2Cl)nc2nccn12
- IC50 [1]: 67 nM

SMILES: CCc1ccc(Oc2nc3ccnn3c3c2ccn3C(CC)CC)c(OC)c1
- IC50 [1]: 7 nM
- EC50 [2]: 5.6 nM

SMILES: CCCN(CCC)c1cc(N(C)c2ccc(OC)cc2Cl)nc2ccnn12
- IC50 [1]: 20 nM
- EC50 [2]: 97 nM

SMILES: CCC(CC)n1ccc2c(Nc3c(C)cc(C)cc3C)nc3ccnn3c21
- IC50 [1]: 6.1 nM
- EC50 [2]: 4.1 nM

SMILES: CCCN(CCC)c1nc(N(C)c2ccc(OC)cc2Cl)nc2ccnn12
- IC50 [1]: 20 nM
- EC50 [2]: 26 nM

SMILES: C=C(C)CN(c1cc(N(CCC)CCC)n2nccc2n1)c1ccc(OC)cc1Cl
- IC50 [1]: 76.7 nM
- EC50 [2]: 856 nM

SMILES: CCCN(CCC)c1c(C)c(Nc2ccc(OC)cc2Cl)nc2ccnn12
- IC50 [1]: 8 nM
- EC50 [2]: 4 nM
- EC50 [3]: 81 nM
- Activity [4]: Active
- AUC(0-inf) [5]: 96 ng·h/mL
- AUC(0-inf) [6]: 153 ng·h/mL
- Tmax [7]: 4 h
- Cmax [8]: 27.4 ng/mL
- clearance [9]: 186 mL/min/kg
- half-life [10]: 1.7 h
- half-life [11]: 3.4 h
- Vd [12]: 14.4 L/kg
- bioavailability [13]: 16%
- Kp at 1 h [14]: 6.2

SMILES: CCc1cc(OC)ccc1Nc1nc2ccnn2c2c1ccn2C(CC)CC
- IC50 [1]: 2.4 nM
- EC50 [2]: 3.5 nM

SMILES: CCCc1c(Nc2ccc(OC)cc2Cl)nc2ccnn2c1N(CCC)CCC
- IC50 [1]: 32 nM
- EC50 [2]: 95 nM

SMILES: CCC(CC)Nc1cc(Nc2ccc(OC)cc2Cl)nc2ccnn12
- IC50 [1]: 14 nM
- EC50 [2]: 113 nM

SMILES: CCCN(CCC)c1c(CC)c(Nc2ccc(OC)cc2Cl)nc2ccnn12
- IC50 [1]: 4.2 nM
- EC50 [2]: 8.6 nM

SMILES: CCCN(CCC)c1cc(Nc2ccc(OC)cc2Cl)nc2ccnn12
- IC50 [1]: 61 nM
- EC50 [2]: 53 nM

SMILES: CCCN(CCC)c1cc(N(CC)c2ccc(OC)cc2Cl)nc2nccn12
- IC50 [1]: 42 nM
- EC50 [2]: 76 nM

SMILES: CCC(CC)n1ccc2c(Nc3ccc(OC)cc3Cl)nc3ccnn3c21
- IC50 [1]: 3.2 nM
- EC50 [2]: 0.7 nM

SMILES: CCCCc1c(Nc2ccc(OC)cc2Cl)nc2ccnn2c1N(CCC)CCC
- IC50 [1]: 340 nM

SMILES: CCc1cc(Cl)ccc1Nc1nc2ccnn2c2c1ccn2C(CC)CC
- IC50 [1]: 4.7 nM
- EC50 [2]: 3.9 nM

SMILES: CCCN(CCC)c1c(C)c(Nc2ccc(OC)cc2Cl)nc2ncnn12
- IC50 [1]: 8 nM
- EC50 [2]: 9 nM

SMILES: CCCN(CCC)c1c(C)c(Nc2ccc(OC)cc2Cl)nc2nccn12
- IC50 [1]: 12 nM
- EC50 [2]: 46 nM

SMILES: CCCN(CCC)c1cc(N(C)c2ccc(OC)cc2Cl)nc2ncnn12
- IC50 [1]: 33 nM
- EC50 [2]: 889 nM

SMILES: CCC(CC)Nc1cc(N(C)c2ccc(OC)cc2Cl)nc2ncnn12
- IC50 [1]: 42 nM
- EC50 [2]: 367 nM

SMILES: CCC(CC)Nc1c(C)c(Nc2ccc(OC)cc2Cl)nc2ncnn12
- IC50 [1]: 16 nM
- EC50 [2]: 58 nM

SMILES: CCCN(CCC)c1cc(N(CCOC)c2ccc(OC)cc2Cl)nc2ccnn12
- IC50 [1]: 680 nM

SMILES: CCC(CC)n1ccc2c(Cc3c(C)cc(C)cc3C)nc3ccnn3c21
- IC50 [1]: 7.1 nM
- EC50 [2]: 32.2 nM

SMILES: CCC(CC)Nc1c(C)c(Nc2ccc(OC)cc2Cl)nc2ccnn12
- IC50 [1]: 7.4 nM
- EC50 [2]: 7.4 nM

SMILES: CCCN(CCC)c1c(OC)c(Nc2ccc(OC)cc2Cl)nc2ccnn12
- IC50 [1]: 13 nM
- EC50 [2]: 883 nM

SMILES: CCCN(CCC)c1cc(N(CCC)c2ccc(OC)cc2Cl)nc2ccnn12
- IC50 [1]: 418 nM
- EC50 [2]: 75.7 nM

SMILES: C=CCN(c1cc(N(CCC)CCC)n2nccc2n1)c1ccc(OC)cc1Cl
- IC50 [1]: 4.4 nM
- EC50 [2]: 28.9 nM

SMILES: CCCN(CCC)c1c(C2CCCC2)c(Nc2ccc(OC)cc2Cl)nc2ccnn12
- IC50 [1]: 308 nM

SMILES: CCCN(CCC)c1cc(N(CC2CC2)c2ccc(OC)cc2Cl)nc2ccnn12
- IC50 [1]: 213 nM

SMILES: CCCN(CCC)c1cc(N(COC)c2ccc(OC)cc2Cl)nc2ccnn12
- IC50 [1]: 15 nM
- EC50 [2]: 4.4 nM

SMILES: CCCN(CCC)c1cc(N(CC)c2ccc(OC)cc2Cl)nc2ccnn12
- IC50 [1]: 31.6 nM
- EC50 [2]: 18.6 nM
